Source: ChEMBL document CHEMBL4184326, “Development of Thioaryl-Based Matrix Metalloproteinase-12 Inhibitors with Alternative Zinc-Binding Groups: Synthesis, Potentiometric, NMR, and Crystallographic Studies” (J Med Chem, 2018)
Activity calls are given as the source filed them. The rule behind the calls is not given here.

Assays:
[1] = target: Matrix metalloproteinase-9 (Homo sapiens, UniProt P14780); assay: Inhibition of recombinant human MMP-9 using Mca-Lys-Pro-Leu-Gly-Leu-Dap(Dnp)-Ala-Arg-NH2 as substrate preincubated for 3 hrs followed by substrate addition measured every 10 secs for 15 mins by fluorometric assay
Sequence of Matrix metalloproteinase-9 (P14780 whole entry): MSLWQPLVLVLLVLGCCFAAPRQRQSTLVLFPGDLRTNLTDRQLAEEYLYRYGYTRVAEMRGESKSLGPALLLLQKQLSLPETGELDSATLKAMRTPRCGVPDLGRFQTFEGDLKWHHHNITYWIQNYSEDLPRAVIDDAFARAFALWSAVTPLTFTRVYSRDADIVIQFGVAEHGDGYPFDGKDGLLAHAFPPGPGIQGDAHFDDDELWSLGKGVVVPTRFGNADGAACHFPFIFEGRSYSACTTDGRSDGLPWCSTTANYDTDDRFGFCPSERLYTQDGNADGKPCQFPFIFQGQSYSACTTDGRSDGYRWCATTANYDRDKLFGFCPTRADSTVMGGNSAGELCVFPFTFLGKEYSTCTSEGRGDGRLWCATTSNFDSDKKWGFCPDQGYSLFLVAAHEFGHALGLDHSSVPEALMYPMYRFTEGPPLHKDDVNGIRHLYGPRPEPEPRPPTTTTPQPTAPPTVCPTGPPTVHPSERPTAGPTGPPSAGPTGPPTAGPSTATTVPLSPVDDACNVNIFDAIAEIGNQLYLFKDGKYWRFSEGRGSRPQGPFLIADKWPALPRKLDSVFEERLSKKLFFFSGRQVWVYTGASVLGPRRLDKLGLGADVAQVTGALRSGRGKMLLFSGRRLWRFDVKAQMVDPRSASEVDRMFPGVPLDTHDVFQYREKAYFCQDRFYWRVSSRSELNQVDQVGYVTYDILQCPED

[2] = target: Macrophage metalloelastase (Homo sapiens, UniProt P39900); assay: Inhibition of recombinant human MMP-12 using Mca-Lys-Pro-Leu-Gly-Leu-Dap(Dnp)-Ala-Arg-NH2 as substrate preincubated for 3 hrs followed by substrate addition measured every 10 secs for 15 mins by fluorometric assay
Sequence of Macrophage metalloelastase (P39900 whole entry): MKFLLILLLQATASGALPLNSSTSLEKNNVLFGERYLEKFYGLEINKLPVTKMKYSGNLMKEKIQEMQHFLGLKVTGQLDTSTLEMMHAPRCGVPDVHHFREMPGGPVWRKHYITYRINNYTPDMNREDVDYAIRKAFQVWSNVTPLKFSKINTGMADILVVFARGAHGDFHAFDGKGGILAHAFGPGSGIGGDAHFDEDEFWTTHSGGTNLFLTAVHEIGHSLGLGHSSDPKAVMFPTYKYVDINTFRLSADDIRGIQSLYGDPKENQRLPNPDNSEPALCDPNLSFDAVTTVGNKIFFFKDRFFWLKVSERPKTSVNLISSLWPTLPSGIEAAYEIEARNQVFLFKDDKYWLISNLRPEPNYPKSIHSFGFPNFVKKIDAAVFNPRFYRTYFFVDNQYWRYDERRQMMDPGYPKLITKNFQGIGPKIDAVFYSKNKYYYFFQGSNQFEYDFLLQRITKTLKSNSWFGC

[3] = target: 72 kDa type IV collagenase (Homo sapiens, UniProt P08253); assay: Inhibition of recombinant human MMP-2 using Mca-Lys-Pro-Leu-Gly-Leu-Dap(Dnp)-Ala-Arg-NH2 as substrate preincubated for 3 hrs followed by substrate addition measured every 10 secs for 15 mins by fluorometric assay
Sequence of 72 kDa type IV collagenase (P08253 whole entry): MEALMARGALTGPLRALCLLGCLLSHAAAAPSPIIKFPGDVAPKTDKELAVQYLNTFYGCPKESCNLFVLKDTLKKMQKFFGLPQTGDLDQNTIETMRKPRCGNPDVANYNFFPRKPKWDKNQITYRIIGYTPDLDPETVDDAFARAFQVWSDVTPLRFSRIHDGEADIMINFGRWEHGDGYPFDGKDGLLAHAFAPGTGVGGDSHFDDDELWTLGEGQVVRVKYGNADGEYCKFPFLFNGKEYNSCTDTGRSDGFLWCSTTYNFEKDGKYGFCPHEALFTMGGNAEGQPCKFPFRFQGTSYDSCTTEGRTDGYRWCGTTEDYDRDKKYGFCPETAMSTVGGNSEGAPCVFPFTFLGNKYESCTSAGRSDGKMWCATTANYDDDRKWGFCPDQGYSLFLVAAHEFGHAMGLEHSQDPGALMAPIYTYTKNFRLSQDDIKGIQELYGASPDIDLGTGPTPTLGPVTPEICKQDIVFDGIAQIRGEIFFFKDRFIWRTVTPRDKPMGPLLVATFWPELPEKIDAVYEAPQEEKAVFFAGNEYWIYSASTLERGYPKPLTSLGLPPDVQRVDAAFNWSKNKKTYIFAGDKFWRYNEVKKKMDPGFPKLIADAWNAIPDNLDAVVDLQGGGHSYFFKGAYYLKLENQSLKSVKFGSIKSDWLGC

[4] = Metal chelating activity assessed as compound-Zn2+ complex formation at 1:2 metal to compound molar ratio at pH 3 to 8 by potentiometric titration method
How it was run: (§1)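 pH-potentiometric titration in 60% w/w DMSO/H2O, 25.0 ± 0.1 °C, I 0.1 M KCl, 0.1 M KOH titrant. Glass electrode calibrated with HCl/KOH via Gran's method. Ligand (4−7) × 10−4 M at Zn:L 0:1, 1:1 and 1:2, in duplicate. pKw 15.75. Constants were fitted in Hyperquad with a Zn(II) hydrolysis model included.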

[5] = Metal chelating activity assessed as compound-Zn2+ complex formation by measuring free metal ion levels at compound to metal molar ratio 10 at pH 6 by potentiometric titration method
[6] = Metal chelating activity assessed as compound-Zn2+ complex formation at 1:1 metal to compound molar ratio at pH 3 to 8 by potentiometric titration method; how it was run: as §1
[7] = Metal chelating activity assessed as compound-Zn2+ complex formation at 1:1 metal to compound molar ratio at pH 3 to 8 by 1H NMR method
[8] = Protonation constant, log K of the compound; format: physicochemical; conditions: 60% w/w DMSO/H2O; how it was run: as §1
[9] = Drug level in KCl/DMSO/water solution treated with 2-(2-((4'-Methoxy-[1,1'-biphenyl]-4-yl)sulfonyl)phenyl)-acetic hydroxamic acid; format: physicochemical; conditions: buffer
Interstitial collagenase = target: T1, Interstitial collagenase (Homo sapiens, UniProt P03956); assay: Inhibition of recombinant human MMP-1 using Mca-Lys-Pro-Leu-Gly-Leu-Dap(Dnp)-Ala-Arg-NH2 as substrate preincubated for 3 hrs followed by substrate addition measured every 10 secs for 15 mins by fluorometric assay
T1 sequence (P03956 whole entry): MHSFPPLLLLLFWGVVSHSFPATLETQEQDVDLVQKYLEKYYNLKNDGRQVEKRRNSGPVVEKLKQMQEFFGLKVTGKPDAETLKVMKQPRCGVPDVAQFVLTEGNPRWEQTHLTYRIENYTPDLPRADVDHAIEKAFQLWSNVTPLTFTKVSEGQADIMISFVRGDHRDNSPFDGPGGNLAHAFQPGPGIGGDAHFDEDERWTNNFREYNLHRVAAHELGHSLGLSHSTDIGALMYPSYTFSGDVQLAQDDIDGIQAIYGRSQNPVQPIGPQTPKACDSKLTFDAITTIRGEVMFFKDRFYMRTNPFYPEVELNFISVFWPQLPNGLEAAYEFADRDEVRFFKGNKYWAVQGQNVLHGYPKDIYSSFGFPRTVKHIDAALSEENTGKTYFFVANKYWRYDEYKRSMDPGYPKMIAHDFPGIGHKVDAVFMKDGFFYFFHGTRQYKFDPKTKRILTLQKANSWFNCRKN

[10] = target: Matrix metalloproteinase-14 (Homo sapiens, UniProt P50281); assay: Inhibition of recombinant human MMP-14 catalytic domain using Mca-Lys-Pro-Leu-Gly-Leu-Dap(Dnp)-Ala-Arg-NH2 as substrate preincubated for 3 hrs followed by substrate addition measured every 10 secs for 15 mins by fluorometric assay
Homo sapiens [11] = organism: Homo sapiens; assay: Selectivity ratio of IC50 for recombinant human MMP-9 to IC50 for recombinant human MMP-12
Homo sapiens [12] = organism: Homo sapiens; assay: Selectivity ratio of IC50 for recombinant human MMP-14 catalytic domain to IC50 for recombinant human MMP-12
Homo sapiens [13] = organism: Homo sapiens; assay: Selectivity ratio of IC50 for recombinant human MMP-2 to IC50 for recombinant human MMP-12

| IC50 [1] [µM] | IC50 [2] [µM] | IC50 [3] [µM] | Activity [4] | log(activity) [5] | Activity [6] | Activity [7] | log K [8] | Drug metabolism [9] | IC50 (Interstitial collagenase) [µM] | IC50 [10] [µM] | Ratio IC50 (Homo sapiens [11]) | Ratio IC50 (Homo sapiens [12]) | Ratio IC50 (Homo sapiens [13]) | Compound |
| --- | --- | --- | --- | --- | --- | --- | --- | --- | --- | --- | --- | --- | --- | --- |
| 1.12 | 0.25 | 0.25 |  |  |  |  |  |  |  |  |  |  |  | COc1ccc(-c2ccc(Sc3ccccc3CP(=O)(O)O)cc2)cc1 |
| 14.3 | 0.51 | 1.35 | Active | 6.14 | Active |  |  |  |  |  |  |  |  | COc1ccc(-c2ccc(S(=O)(=O)c3ccccc3C(CCC(=O)O)C(=O)O)cc2)cc1 (centres undefined) |
| 2.96 | 0.026 | 0.66 | Active | 6.04 | Active |  |  |  |  |  |  |  |  | COc1ccc(-c2ccc(Sc3ccccc3C(CCC(=O)O)C(=O)O)cc2)cc1 (centres undefined) |
| 24.5 | 7.5 | 2.5 | inactive | 6.91 | Active | Active | < 2 |  |  |  |  |  |  | COc1ccc(-c2ccc(S(=O)(=O)c3ccccc3CC(=O)NS(=O)(=O)C(F)(F)F)cc2)cc1 |
|  |  |  | Active | 6.1 | Active |  |  | Metabolite_Detected |  |  |  |  |  | COc1ccc(-c2ccc(S(=O)(=O)c3ccccc3CC(=O)O)cc2)cc1 |
|  | 0.004 |  | Active | 6.04 | Active |  | 10.29 |  | 250 | 2 |  |  |  | COc1ccc(-c2ccc(Sc3ccccc3CC(=O)NO)cc2)cc1 |
| 3.7 | 3.5 | 3.6 | Active | 6.56 | Active | Active | 5.5 |  |  |  |  |  |  | COc1ccc(-c2ccc(S(=O)(=O)c3ccccc3CC(=O)NS(C)(=O)=O)cc2)cc1 |
| 5.8 | 0.033 | 0.67 | Active | 6.05 | Active |  | 9.03 to 9.35 |  | 260 | 40 | 176 | 1200 | 20 | COc1ccc(-c2ccc(Sc3ccccc3C3CCC(=O)N(O)C3=O)cc2)cc1 (centres undefined) |
| 50 | 2.1 | 46 | inactive | 6.75 | Active | Active | < 2 |  |  |  |  |  |  | COc1ccc(-c2ccc(Sc3ccccc3CC(=O)NS(=O)(=O)C(F)(F)F)cc2)cc1 |
| > 10 | > 10 | > 10 |  |  |  |  |  |  |  |  |  |  |  | COc1ccc(-c2ccc(S(=O)(=O)c3ccccc3C(=O)CS(C)(=O)=O)cc2)cc1 |
| 1.43 | 0.04 | 0.414 | Active | 6.13 | Active |  | 9.03 to 9.35 |  | > 10 | 4 |  |  |  | COc1ccc(-c2ccc(S(=O)(=O)c3ccccc3C3CCC(=O)N(O)C3=O)cc2)cc1 (centres undefined) |
|  | 0.04 |  | inactive | 6.04 | Active |  |  |  |  |  |  |  |  | COc1ccc(-c2ccc(Sc3ccccc3CC(=O)O)cc2)cc1 |
|  | 0.6 |  |  |  |  |  |  |  |  |  |  |  |  | COc1ccc(-c2ccc(S(=O)(=O)c3ccccc3CP(=O)(O)O)cc2)cc1 |
| 332 | 230 | 230 |  |  |  |  |  |  |  |  |  |  |  | COc1ccc(-c2ccc(Sc3ccccc3C(=O)CS(C)(=O)=O)cc2)cc1 |
| 18 | 3.3 |  | inactive | 6.1 | Active | Active | 5.5 |  |  |  |  |  |  | COc1ccc(-c2ccc(Sc3ccccc3CC(=O)NS(C)(=O)=O)cc2)cc1 |
